Experimental data: ChEMBL document CHEMBL3817843, “Understanding Oxadiazolothiazinone Biological Properties: Negative Inotropic Activity versus Cytochrome P450-Mediated Metabolism” (J Med Chem, 2016)
Activity calls are given as the source filed them. The rule behind the calls is not given here.

Legend:
[1] = molecular target: Voltage-gated L-type calcium channel (Rattus norvegicus, UniProt P22002+Q02485+P27732); assay: Displacement of [3H]Verapamil from LTCC PAA site in Sprague-Dawley rat cardiomyocytes after 60 mins by liquid scintillation counting analysis; format: cell-based
Method in brief: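 Frozen pooled cardiomyocytes (at least three animals) resuspended in 50 mmol/L Tris-HCl pH 7.4, 0.15−0.3 mg protein/tube, 25 °C for 60 min. [3H]verapamil 0.5 nM displaced by unlabeled compound (0.1 nM−0.1 mM). Nonspecific binding defined with 0.1 mM verapamil. GF/C filtration, two washes with 20 mmol/L Tris-HCl, liquid scintillation counting, duplicate measurements.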

[2] = system: Aorta; assay: Inhibition of nifedipine-induced vasorelaxant activity in potassium depolarized guinea pig aorta assessed as relaxation of calcium-induced contraction at 10^-6 M preincubated for 30 mins followed by nifedipine addition; format: functional, tissue-based; details: Cavia porcellus
Method in brief: (§1)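 K+-depolarized (80 mM) guinea pig aortic strips contracted with calcium. Compound at 1 μM added 30 min before diltiazem, verapamil or nifedipine. Response expressed as percent change from control. Data given as mean ±, Student's t test.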

[3] = system: Left cardiac atrium; assay: Negative inotropic activity in potassium depolarized guinea pig left atrium assessed as reduction in developed tension at 10^-8 M preincubated for 30 mins followed by 0.5 uM nifedipine addition; format: functional, Cavia porcellus; set-up: scale not given: the % may be the effect or the level left
[4] = system: Left cardiac atrium; assay: Negative inotropic activity in potassium depolarized guinea pig left atrium assessed as reduction in developed tension at 10^-8 M preincubated for 30 mins followed by 10^-6 M verapamil addition; format: functional, Cavia porcellus; set-up: scale not given: the % may be the effect or the level left
[5] = system: Left cardiac atrium; assay: Negative inotropic activity in potassium depolarized guinea pig left atrium assessed as EC50 for verapamil at 10^-8 M preincubated for 30 mins followed by verapamil addition; format: functional; details: Cavia porcellus
Method in brief: (§2)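 Guinea pig left atria driven at 1 Hz. Pretreated with compound at 0.01 μM, added 30 min before diltiazem, verapamil or nifedipine. Blocker concentration−response curves analysed by probit (Litchfield and Wilcoxon), n = 6−7. Data given as mean ±, Student's t test.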

[6] = system: Left cardiac atrium; assay: Negative inotropic activity in potassium depolarized guinea pig left atrium assessed as EC50 for diltiazem at 10^-8 M preincubated for 30 mins followed by diltiazem addition; format: functional; details: Cavia porcellus; method in brief: as §2
[7] = system: Aorta; assay: Vasorelaxant activity in potassium depolarized guinea pig aorta assessed as inhibition of calcium-induced contraction at 10^-8 M preincubated for 30 mins followed by 5 uM verapamil addition; format: functional, Cavia porcellus; set-up: scale not given: the % may be the effect or the level left
[8] = system: Aorta; assay: Vasorelaxant activity in potassium depolarized guinea pig aorta assessed as inhibition of calcium-induced contraction at 10^-6 M preincubated for 30 mins followed by 10^-5 M verapamil addition; format: functional, Cavia porcellus; set-up: scale not given: the % may be the effect or the level left; method in brief: as §1
[9] = system: Aorta; assay: Vasorelaxant activity in potassium depolarized guinea pig aorta assessed as inhibition of calcium-induced contraction at 10^-8 M preincubated for 30 mins followed by 50 uM diltiazem addition; format: functional, Cavia porcellus; set-up: scale not given: the % may be the effect or the level left
[10] = molecular target: Cytochrome P450 2D6 (Homo sapiens, UniProt P10635); assay: Inhibition of CYP2D6 in human liver microsomes using dextromethorphan as substrate after 10 mins by LC-MS analysis
Sequence of Cytochrome P450 2D6 (P10635 whole entry): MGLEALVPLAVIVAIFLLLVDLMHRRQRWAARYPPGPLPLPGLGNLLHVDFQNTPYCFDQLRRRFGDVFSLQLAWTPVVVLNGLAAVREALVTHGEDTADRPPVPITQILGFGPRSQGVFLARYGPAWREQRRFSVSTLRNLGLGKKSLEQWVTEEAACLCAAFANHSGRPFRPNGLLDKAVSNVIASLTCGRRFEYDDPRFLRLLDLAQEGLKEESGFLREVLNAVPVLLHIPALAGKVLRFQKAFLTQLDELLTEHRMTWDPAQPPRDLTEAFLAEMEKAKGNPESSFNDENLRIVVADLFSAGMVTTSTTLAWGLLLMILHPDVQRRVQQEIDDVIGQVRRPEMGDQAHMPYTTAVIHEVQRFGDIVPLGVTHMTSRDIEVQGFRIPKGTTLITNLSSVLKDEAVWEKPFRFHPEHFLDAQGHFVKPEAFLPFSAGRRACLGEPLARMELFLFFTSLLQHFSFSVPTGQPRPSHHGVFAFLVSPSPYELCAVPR

[11] = system: Liver microsome; assay: Stability in human liver microsomes at 1 uM after 2 to 60 mins by LC-MS analysis in absence of NADPH
[12] = system: Left cardiac atrium; assay: Negative inotropic activity against potassium depolarized guinea pig left atrium assessed as decrease in verapamil EC50 at 10^-8 M preincubated for 30 mins followed by verapamil addition relative to control; format: functional, Cavia porcellus
Method in brief: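 Isolated guinea pig left atria, electrically driven at 1 Hz. The pretreatment agent (0.01 μM) was added to the bath 30 min before the L-type calcium channel blocker. Blocker concentration–response curves were then run to obtain the negative inotropic EC50, which was compared with the EC50 for the blocker alone. Data were compared by Student's t test.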

[13] = system: Aorta; assay: Inhibition of diltiazem-induced vasorelaxant activity in potassium depolarized guinea pig aorta assessed as relaxation of calcium-induced contraction at 10^-8 M preincubated for 30 mins followed by diltiazem addition; format: functional, tissue-based; details: Cavia porcellus
[14] = in vitro; details: human, liver microsomes

CCOC1(c2ccc(Br)cc2)SC=C(C)n2c1noc2=O (stereo not given)
IC50 [1]: 18300 nM | inhibition (INH) ([1]; rat, 1 h): Dose-dependent effect | inhibition [2]: Active | Activity [3]: 94% | Activity [4]: 95% | EC50 [5]: 50 nM | EC50 [6]: 270 nM | Activity [7]: 20% | Activity [8]: 36% | Activity [9]: 64% | IC50 [10]: 4100 nM | Stability [11]: Stable | fold change (FC) [12]: 12 | inhibition [13]: inactive | microsomal CLint at 1 µM [14]: 53 µL/min/mg
